Results published in ChEMBL document CHEMBL3046550, “Design, synthesis, and insecticidal evaluation of new benzoylureas containing amide and sulfonate groups based on the sulfonylurea receptor protein binding site for diflubenzuron and glibenclamide” (2013).

Tests used:
Format in all cases: functional
Details in all cases: 96 h
Mythimna separata [1] = assay: Larvicidal activity against fourth instar larvae of Mythimna separata (Oriental armyworm) infected compound-treated corn leaves assessed as mortality at 50 mg/l measured after 4 days
Summary of the method: (§1)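 Petri dishes each infested with 10 fourth-instar larvae; percentage mortality scored 4 days after treatment. Three replicates per treatment, with the reported value the mean of the three.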

Mythimna separata [2] = assay: Larvicidal activity against fourth instar larvae of Mythimna separata (Oriental armyworm) infected compound-treated corn leaves assessed as mortality at 100 mg/l measured after 4 days; summary of the method: as §1
Mythimna separata [3] = assay: Larvicidal activity against fourth instar larvae ofMythimna separata (Oriental armyworm) infected compound-treated corn leaves assessed as mortality at 200 mg/l measured after 4 days; summary of the method: as §1
Plutella xylostella [4] = assay: Larvicidal activity against second-instar larvae of Plutella xylostella (diamondback moth) infected in compound-treated cabbage leaves assessed as mortality at 200 mg/l measured after 4 days
Summary of the method: (§2)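 Test solutions at the different concentrations were made by dissolving compounds in DMF and adding distilled water.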

Plutella xylostella [5] = assay: Larvicidal activity against second-instar larvae of Plutella xylostella (diamondback moth) infected in compound-treated cabbage leaves assessed as mortality at 20 mg/l measured after 4 days; summary of the method: as §2
Mythimna separata [6] = assay: Larvicidal activity against fourth instar larvae of Mythimna separata (Oriental armyworm) infected compound-treated corn leaves assessed as mortality at 10 mg/l measured after 4 days; summary of the method: as §1
Plutella xylostella [7] = assay: Larvicidal activity against second-instar larvae of Plutella xylostella (diamondback moth) infected in compound-treated cabbage leaves assessed as mortality at 5 mg/l measured after 4 days; summary of the method: as §2
Plutella xylostella [8] = assay: Larvicidal activity against second-instar larvae of Plutella xylostella (diamondback moth) infected in compound-treated cabbage leaves assessed as mortality at 2 mg/l measured after 4 days; summary of the method: as §2
Mythimna separata [9] = assay: Larvicidal activity against fourth instar larvae of Mythimna separata (Oriental armyworm) infected compound-treated corn leaves assessed as mortality at 5 mg/l measured after 4 days; summary of the method: as §1
Mythimna separata [10] = assay: Larvicidal activity against fourth instar larvae of Mythimna separata (Oriental armyworm) infected compound-treated corn leaves assessed as mortality at 20 mg/l measured after 4 days; summary of the method: as §1
Mythimna separata [11] = assay: Larvicidal activity against fourth instar larvae of Mythimna separata (Oriental armyworm) infected compound-treated corn leaves assessed as mortality at 1 mg/l measured after 4 days; summary of the method: as §1
Mythimna separata [12] = assay: Larvicidal activity against fourth instar larvae of Mythimna separata (Oriental armyworm) infected compound-treated corn leaves assessed as mortality at 2.5 mg/l measured after 4 days; summary of the method: as §1

| Structure (SMILES) | mortality at 50 µg/mL (Mythimna separata [1]) | mortality at 100 µg/mL (Mythimna separata [2]) | mortality at 200 µg/mL (Mythimna separata [3]) | mortality at 200 µg/mL (Plutella xylostella [4]) | also measured |
| --- | --- | --- | --- | --- | --- |
| O=C(NC(=O)c1c(F)cccc1F)Nc1ccc(S(=O)(=O)OCCF)cc1 | 0% | 100% | 100% | 20% | – |
| O=C(NC(=O)c1c(F)cccc1F)Nc1ccc(S(=O)(=O)OCCCl)cc1 | 40% | 100% | 100% | 30% | – |
| O=C(NC(=O)c1c(F)cccc1F)Nc1ccc(S(=O)(=O)OC(C(F)(F)F)C(F)(F)F)cc1 | – | – | 0% | 60% | mortality at 20 µg/mL (Plutella xylostella [5]): 20% |
| O=C(NC(=O)c1c(F)cccc1F)Nc1ccc(S(=O)(=O)OCCCCCl)cc1 | 20% | 100% | 100% | 20% | – |
| CCCCCOS(=O)(=O)c1ccc(NC(=O)NC(=O)c2c(F)cccc2F)cc1 | 60% | 100% | 100% | 30% | mortality at 10 µg/mL (Mythimna separata [6]): 95% |
| CC(C)(C)NC(=O)c1ccc(NC(=O)NC(=O)c2c(F)cccc2F)cc1 | 50% | 100% | 100% | 0% | – |
| CC(C)N(C(=O)c1ccc(NC(=O)NC(=O)c2c(F)cccc2F)cc1)C(C)C | – | – | 0% | – | mortality at 20 µg/mL (Plutella xylostella [5]): 100% |
| CN(C(=O)c1ccc(NC(=O)NC(=O)c2c(F)cccc2F)cc1)c1ccc(Cl)cc1 | – | – | 0% | 0% | – |
| O=C(NC(=O)c1c(F)cccc1F)Nc1ccc(C(=O)Nc2ccc(Cl)cc2)cc1 | – | – | 0% | 0% | – |
| CCCCNC(=O)c1ccc(NC(=O)NC(=O)c2c(F)cccc2F)cc1 | – | – | 0% | 0% | – |
| O=C(NC(=O)c1c(F)cccc1F)Nc1ccc(C(=O)N2CCOCC2)cc1 | – | – | 0% | 0% | – |
| CC(C)(C)c1ccc(CNC(=O)c2ccc(NC(=O)NC(=O)c3c(F)cccc3F)cc2)cc1 | – | – | 0% | 0% | – |
| O=C(NC(=O)c1c(F)cccc1F)Nc1ccc(S(=O)(=O)Oc2ccc(Cl)cc2)cc1 | – | – | 0% | 0% | – |
| CC1CCC(C(C)C)C(OS(=O)(=O)c2ccc(NC(=O)NC(=O)c3c(F)cccc3F)cc2)C1 (stereo not drawn) | – | – | 0% | 0% | – |
| O=C(NC(=O)c1c(F)cccc1F)Nc1ccc(S(=O)(=O)OCC(F)(F)F)cc1 | 100% | 100% | 100% | 100% | mortality at 20 µg/mL (Plutella xylostella [5]): 100%; mortality at 5 µg/mL (Plutella xylostella [7]): 90%; mortality at 10 µg/mL (Mythimna separata [6]): 100%; mortality at 2 µg/mL (Plutella xylostella [8]): 40%; mortality at 5 µg/mL (Mythimna separata [9]): 60%; mortality at 20 µg/mL (Mythimna separata [10]): 100% |
| O=C(NC(=O)c1c(F)cccc1F)Nc1ccc(CO/N=C(/c2ccc(Cl)cc2)C2CC2)cc1 [FLUCYCLOXURON] | – | – | – | – | mortality at 5 µg/mL (Mythimna separata [9]): 90%; mortality at 1 µg/mL (Mythimna separata [11]): 10%; mortality at 2.5 µg/mL (Mythimna separata [12]): 50% |
